From ChEMBL document CHEMBL1145931, “Synthesis of a prodrug designed to release multiple inhibitors of the epidermal growth factor receptor tyrosine kinase and an alkylating agent: a novel tumor targeting concept” (J Med Chem, 2003)

Assays:
[1] = Inhibition of serum stimulated NIH3T3/neu (ErbB2/neu expressing) cell proliferation; format: functional
How it was run: (§1)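 Cells were kept in DMEM with 10% FBS, grown to 70% confluence, PBS-washed and serum-starved for 24 h. They were then exposed to drug plus serum for 72 h, with DMSO at most 0.2%. Growth was measured by SRB staining after TCA fixation, OD 492 nm. IC50s are means from three experiments.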

[2] = Half-life period in RPMI; format: ADME; settings: RPMI medium
How it was run: (§2)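 Compound dissolved in a minimal amount of DMSO and diluted into RPMI-1640 with 10% FBS. Absorbance was monitored spectrophotometrically in a UV cell held at 37 °C. Half-life came from a one-phase exponential decay curve fit. Each value is from a single experiment.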

[3] = test system: NIH3T3; assay: Inhibition of serum stimulated NIH3T3 cell proliferation; format: functional, cell-based; settings: Mus musculus; how it was run: as §1
[4] = Half-life period in phosphate buffered saline (PBS); format: ADME
[5] = Inhibition of serum stimulated HER-14 (EGF-receptor expressing) cell proliferation; format: functional; how it was run: as §1
[6] = biological target: Epidermal growth factor receptor (Homo sapiens) (UniProt P00533); assay: Inhibition of epidermal growth factor receptor tyrosine kinase (EGFR TK)
Chain of Epidermal growth factor receptor (Homo sapiens) (P00533 whole entry, looked up): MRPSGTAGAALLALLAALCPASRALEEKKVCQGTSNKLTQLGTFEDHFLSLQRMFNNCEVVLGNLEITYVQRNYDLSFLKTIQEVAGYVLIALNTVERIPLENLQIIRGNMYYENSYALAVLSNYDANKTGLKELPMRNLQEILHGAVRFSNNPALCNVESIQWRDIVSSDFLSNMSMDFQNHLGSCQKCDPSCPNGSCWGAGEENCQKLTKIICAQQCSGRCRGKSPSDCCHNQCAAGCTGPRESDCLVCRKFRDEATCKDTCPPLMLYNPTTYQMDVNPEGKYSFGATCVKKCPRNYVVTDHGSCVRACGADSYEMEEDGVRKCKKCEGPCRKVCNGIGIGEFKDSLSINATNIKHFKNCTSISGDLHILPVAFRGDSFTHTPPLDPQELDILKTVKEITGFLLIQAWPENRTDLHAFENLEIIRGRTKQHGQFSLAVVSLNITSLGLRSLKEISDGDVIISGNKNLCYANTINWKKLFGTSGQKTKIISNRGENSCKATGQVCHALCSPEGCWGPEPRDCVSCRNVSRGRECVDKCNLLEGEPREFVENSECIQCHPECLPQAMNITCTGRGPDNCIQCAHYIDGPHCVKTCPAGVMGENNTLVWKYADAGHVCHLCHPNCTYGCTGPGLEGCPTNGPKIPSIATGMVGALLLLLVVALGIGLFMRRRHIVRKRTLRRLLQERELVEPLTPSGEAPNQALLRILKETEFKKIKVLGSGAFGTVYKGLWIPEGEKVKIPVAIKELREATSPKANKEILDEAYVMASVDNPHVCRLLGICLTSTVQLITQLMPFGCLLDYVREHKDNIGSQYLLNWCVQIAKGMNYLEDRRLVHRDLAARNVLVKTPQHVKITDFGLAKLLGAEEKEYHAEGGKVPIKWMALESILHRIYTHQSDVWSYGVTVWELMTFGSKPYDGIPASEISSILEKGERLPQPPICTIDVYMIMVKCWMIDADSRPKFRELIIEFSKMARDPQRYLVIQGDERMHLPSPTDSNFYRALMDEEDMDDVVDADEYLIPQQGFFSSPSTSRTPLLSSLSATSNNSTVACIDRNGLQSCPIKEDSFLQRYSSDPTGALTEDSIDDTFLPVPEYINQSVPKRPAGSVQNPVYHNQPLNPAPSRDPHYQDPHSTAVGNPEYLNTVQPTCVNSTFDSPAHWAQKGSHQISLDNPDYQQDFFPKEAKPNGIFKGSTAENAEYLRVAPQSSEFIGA

[7] = Half-life period in phosphate buffered saline (PBS); Not active; format: ADME; settings: buffer
[8] = Half-life period in RPMI; Not active; format: ADME; how it was run: as §2

Row | Compound | IC50 [1] | half-life [2] | IC50 [3] | half-life [4] | IC50 [5] | IC50 [6] | NA [7] | NA [8]
1 | C/N=N/Nc1ccc2ncnc(Nc3cccc(C)c3)c2c1 | 16.5 µM | 35 min | 125 µM | 69 min | 28.9 µM |  |  | 
2 | C/N=N/Nc1ccc2ncnc(Nc3cccc(Br)c3)c2c1 | 0.09 µM | 38 min | 150 µM | 68 min | 8.8 µM |  |  | 
3 | CN(CO)/N=N/c1ccc2ncnc(Nc3cccc(Br)c3)c2c1 | 0.09 µM | 40 min | 12.8 µM | 70 min | 2.1 µM |  |  | 
4 | COc1cc2ncnc(Nc3cccc(Cl)c3)c2cc1OC.Cn1nnc2c(C(O)O)ncn2c1=O | 1.1 µM |  | 39.4 µM |  | 6.2 µM |  |  | 
5 | CC(=O)OCN(C)/N=N/c1ccc2ncnc(Nc3cccc(Br)c3)c2c1 | 0.21 µM | 42 min | 15.4 µM | 84 min | 3.4 µM | 130 nM |  | 
6 | CC(=O)N(C)/N=N/c1ccc2ncnc(Nc3cccc(C)c3)c2c1 | 60.6 µM | > 200 min | 200 µM | > 200 min | 149 µM | 578 nM |  | 
7 | Nc1ccc2ncnc(Nc3cccc(Br)c3)c2c1 | 0.42 µM |  | 14.5 µM |  | 10.4 µM |  | Not Active | Not Active
8 | COc1cc2ncnc(Nc3cccc(Cl)c3)c2cc1OC [TYRPHOSTIN AG-1478] | 4 µM |  | 28.6 µM |  | 9.8 µM |  |  | 
